# Results pooled from the literature.
# LNPEP: Leucyl-cystinyl aminopeptidase (LNPEP, Homo sapiens, UniProt Q9UIQ6)
# JAK1: Tyrosine-protein kinase JAK1 (JAK1, Homo sapiens, UniProt P23458)
# PBRM1 bromodomain: Protein polybromo-1, bromodomain (PBRM1, Homo sapiens, UniProt Q86U86)
# SLCO1B1: Solute carrier organic anion transporter family member 1B1 (SLCO1B1, Homo sapiens, UniProt Q9Y6L6)
# MMP13: Collagenase 3 (MMP13, Homo sapiens, UniProt P45452)
# CHRM1: Muscarinic acetylcholine receptor M1 (CHRM1, Homo sapiens, UniProt P11229)
# Kcna3: Potassium voltage-gated channel subfamily A member 3 (Kcna3, Mus musculus, UniProt P16390)
# Cruzipain: Cruzipain (Trypanosoma cruzi, UniProt P25779)
Compound,target,assay,system,setting,IC50 [µM]
O=S(=O)(Nc1cccc(-c2nnn[nH]2)c1)c1cc(Br)c(Cl)s1,LNPEP,"enzyme activity, inhibitor, fluorescence",,,1.1
Oc1c2ccccc2c2c3c(cccc13)N=N2,JAK1,"enzyme activity, inhibitor",,,0.974
Nc1ncc2c(n1)-c1c([nH]c3ccc(-c4ccc(F)cc4)cc13)CCC2,"Dual serine/threonine and tyrosine protein kinase (DSTYK, Homo sapiens, UniProt Q6XUX3)","enzyme activity, inhibitor, radiometric",,,3.9
O=S(=O)(Nc1cccc(-c2nnn[nH]2)c1)c1ccc(Cl)c2nonc12,LNPEP,"enzyme activity, inhibitor, fluorescence",,,0.4
CC(C)c1cc(NC(=O)Nc2ccc(F)c(F)c2)n(-c2ccccc2)n1,"Kir3.1/Kir3.4 (Homo sapiens, UniProt P48544+P48549)","enzyme activity in cells, inhibitor",,,4.1
Cc1ncsc1-c1ccc(CNC(=O)[C@@H]2C[C@H](O)CN2C(=O)[C@@H](NC(=O)C2(F)CC2)C(C)(C)C)c(OCCOc2ccc(CN3CCN(c4cc(-c5ccccc5O)nnc4N)CC3)cc2)c1,PBRM1 bromodomain,"cell-free assay, TR-FRET",,,0.51
CCOC(=O)Nc1ccc2c(c1)N(C(=O)CCN1CCOCC1)c1ccccc1S2,SLCO1B1,"transporter uptake, inhibitor, fluorescence",CHO,"30 min, pH 7.4",8.1
Cn1cc(-c2cc3cc(-c4cc(C(=O)NCc5ccc(C(=O)O)cc5)nn4C)ccc3[nH]2)cn1,MMP13,"enzyme activity, inhibitor, FRET",,,0.0016
CCOC(=O)[C@H](CCc1ccccc1)N[C@@H](C)C(=O)N1[C@H](C(=O)O)C[C@@H]2CCC[C@@H]21,SLCO1B1,"transporter uptake, inhibitor, fluorescence",CHO,"30 min, pH 7.4",4
CCOCc1nc(O)c(-c2nnc(Cc3ccc(Cl)cn3)o2)c(O)c1-c1c(OC)cccc1OC,"5-hydroxytryptamine receptor 4 (HTR4, Homo sapiens, UniProt Q13639)","ligand displacement, radioligand",,,> 30
Cc1ccc(C(C)C)c(O)c1,"gbr-2 (Haemonchus contortus, UniProt O46124)","ion current, antagonist, two-electrode voltage clamp",,oocytes,1200
CCOc1cc(CC(=O)N[C@@H](CC(C)C)c2ccccc2N2CCCCC2)ccc1C(=O)O,SLCO1B1,"transporter uptake, inhibitor, fluorescence",CHO,"30 min, pH 7.4",1.1
Cc1ncsc1-c1ccc(CNC(=O)[C@@H]2C[C@@H](O)CN2C(=O)[C@@H](NC(=O)C2(F)CC2)C(C)(C)C)c(OCCOCCOCCN2CCN(c3cc(-c4ccccc4O)nnc3N)CC2)c1,PBRM1 bromodomain,"cell-free assay, TR-FRET",,,1.5
O=S(=O)(Nc1cccc(-c2nnn[nH]2)c1)c1ccc(C(F)(F)F)c(F)c1,LNPEP,"enzyme activity, inhibitor, fluorescence",,,7.5
CCC1CN(C(=O)NCC(F)(F)F)CC1N(C)c1ncnc2[nH]ccc12 (centres unmarked),JAK1,"enzyme activity, inhibitor, ADP detection",,,0.93
Cc1noc(-c2cc3cc(-c4nc(C(=O)NCc5ccccc5)[nH]c4C)ccc3[nH]2)n1,MMP13,"enzyme activity, inhibitor, FRET",,,0.0023
CC/C=C\C/C=C\C/C=C\C/C=C\C/C=C\CCCC(=O)O,"DNA polymerase delta catalytic subunit (POLD1, Homo sapiens, UniProt P28340)","enzyme activity, inhibitor",,,39.2
O=S(=O)(Nc1cccc(-c2nnn[nH]2)c1)c1cc(C(F)(F)F)ccc1C(F)(F)F,LNPEP,"enzyme activity, inhibitor, fluorescence",,,0.8
Cc1noc(-c2cc3cc(-c4nc(C(=O)NCc5ccc(=O)[nH]c5)[nH]c4C)ccc3[nH]2)n1,MMP13,"enzyme activity, inhibitor, FRET",,,0.00033
O=S(=O)(Nc1cccc(-c2nnn[nH]2)c1)c1cc(C(F)(F)F)cc(C(F)(F)F)c1,LNPEP,"enzyme activity, inhibitor, fluorescence",,,4.1
C[N+]1(C)CCC(OC(=O)C(c2ccccc2)c2ccccc2)CC1,CHRM1,"ligand displacement, radioligand",,,0.00364
Cn1nc(C(=O)NCc2ccc(C(=O)O)cc2)cc1-c1ccc2[nH]c(-c3ccncc3)cc2c1,MMP13,"enzyme activity, inhibitor, FRET",,,0.00092
COc1ccc2c(Oc3ccc4c(C(=O)Nc5ccccc5N)cccc4c3)ccnc2c1,JAK1,"enzyme activity, inhibitor",,,> 0.5
Nc1ccccc1S(N)(=O)=O,SLCO1B1,"transporter uptake, inhibitor, fluorescence",CHO,"30 min, pH 7.4",> 100
O=c1ccc2c(OCCCCOc3cccc(O)c3)c3ccoc3cc2o1,Kcna3,"ion current, inhibitor, patch clamp",,,0.139
Cc1noc(-c2cc3cc(-c4nc(C(N)=O)[nH]c4C)ccc3[nH]2)n1,MMP13,"enzyme activity, inhibitor, FRET",,,0.016
CCCC[C@H](NC(=O)C1CN(C)C1)c1ncc(-c2cc3ccccc3nc2OC)[nH]1,"Histone deacetylase 11 (HDAC11, Homo sapiens, UniProt Q96DB2)","enzyme activity, inhibitor",,,> 30
O=C(N[C@@H](Cc1ccccc1)C(=O)c1noc(-c2ccccc2)n1)[C@H](Cc1ccccc1)NC(=O)N1CCOCC1,"Papain (Carica papaya, UniProt P00784)","enzyme activity, inhibitor",,"pH 6.5, with preincubation",0.2
O=C(COc1ccc(Cl)cc1)N1CCN(Cc2ccc3c(c2)OCO3)CC1,SLCO1B1,"transporter uptake, inhibitor, fluorescence",CHO,"30 min, pH 7.4",34.5
O=C(O[C@H]1[C@@H]2C=CO[C@@H](O[C@@H]3O[C@H](CO)[C@@H](O)[C@H](O)[C@H]3O)[C@@H]2[C@@]2(CO)O[C@@H]12)c1ccc(O)cc1,SLCO1B1,"transporter uptake, inhibitor, radiometric",HEK293,10 min,200
CN(c1cccc(-c2nnn[nH]2)c1)S(=O)(=O)c1cc(Br)c(Cl)s1,LNPEP,"enzyme activity, inhibitor, fluorescence",,,11.8
CCn1c(-c2nc3cc(C(=O)N4CCC[C@@H](N)C4)cc(OC)c3n2C)cc2cccnc21,CHRM1,"calcium signal, antagonist, fluorescence",,,63.1
Nc1nc2ccc(OC(F)(F)F)cc2s1,Kcna3,"ion current, inhibitor, patch clamp",,,50
COC(=O)c1nc(N)n(C(=O)c2ccc(C(C)(C)C)cc2)n1,"Coagulation factor XII (F12, Homo sapiens, UniProt P00748)","enzyme activity, inhibitor, absorbance",,,~0.11
Cn1nc(C(=O)NCc2ccc(C(=O)O)cc2)cc1-c1ccc2[nH]c(-c3ccncn3)cc2c1,MMP13,"enzyme activity, inhibitor, FRET",,,0.00081
CN1CCN(c2ccc(Nc3ncc4cc(C#N)c(=O)n(C5CCCC5)c4n3)cc2)CC1,"Calcium/calmodulin-dependent protein kinase type II subunit gamma (CAMK2G, Homo sapiens, UniProt Q13555)","enzyme activity, inhibitor",,,3.87
COc1ccc(Cl)cc1NC(=O)COC(=O)C(CC(C)C)N1C(=O)C2CC=CCC2C1=O (centres unmarked),Cruzipain,"enzyme activity, inhibitor",,,13
NCc1ccc(Nc2ncc(F)c(Nc3ccccc3)n2)cc1,"Serine/threonine-protein kinase PAK 4 (PAK4, Homo sapiens, UniProt O96013)","enzyme activity, inhibitor",,lysate,> 10
CCn1ncc2c1-c1cnc(N)c(c1)O[C@H](C)c1cc(F)ccc1-c1nn(C)nc1C2,"Insulin receptor (INSR, Homo sapiens, UniProt P06213)","enzyme activity, inhibitor, radiometric",,,1.14
COc1ccc(NC(=O)COC(=O)C(CC(C)C)N2C(=O)C3CC=CCC3C2=O)cc1Cl (centres unmarked),Cruzipain,"enzyme activity, inhibitor, fluorescence",,,0.9
O=S(=O)(Nc1cccc(-c2nnn[nH]2)c1)c1ccc(Br)cc1F,LNPEP,"enzyme activity, inhibitor, fluorescence",,,5.5
CCOc1ccc2c(-c3cc(C)nc(Nc4cc(OC)cc(C(F)(F)F)c4)n3)cnn2n1,"Dual specificity protein kinase CLK2 (CLK2, Homo sapiens, UniProt P49760)","enzyme activity, inhibitor",,,> 10
CC(C)C(NC(=O)c1ccco1)C(=O)NCC(c1ccco1)N1CCCCC1 (centres unmarked),Cruzipain,"enzyme activity, inhibitor",,,14
Nc1nc(N)c2nc(CNc3cccc4ccccc34)cnc2n1,"Cytochrome P450 3A4 (CYP3A4, Homo sapiens, UniProt P08684)","enzyme activity, inhibitor, luciferase",,,66.1
